# Bioassay records deposited in PubChem by several laboratories.
# EBI2 antag: EBI2 (human) antagonism; P32249; EBI2 beta-arrestin recruitment, luminescence, 7a,25-OHC stimulated; inhibition, % at 5 µM; actives 0.81% (n = 360,000); in the data active = inhibition above about 38%;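 note: enzyme fragment complementation signal reports receptor beta-arrestin coupling in cells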
# CCR6 antagonist: CCR6 (human) receptor antagonism; P51684; CHO-K1 CCR6 PathHunter beta-arrestin, luminescence, CCL20-stimulated; inhibition, % at 20 µM; actives 0.49% (n = 340,000); AID 493098;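 active = compounds whose inhibition of the agonist-driven luminescence signal at 20 µM reaches about 50%, limit read from the data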;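 note: cells stimulated with CCL20 at 14 nM final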
# HTR2A ag: activates the mouse 5-HT2A serotonin receptor; P35363; CHO-K1 mHTR2A beta-arrestin complementation, luminescence; percent of 30 µM serotonin response; activation, % at 7.6 µM; actives 0.66% (n = 360,000);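 active = activation above a run cutoff, the mean activation of all tested compounds plus 3 SD, cut at about 14% in these data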
# Target sequence (P35363 whole entry, looked up): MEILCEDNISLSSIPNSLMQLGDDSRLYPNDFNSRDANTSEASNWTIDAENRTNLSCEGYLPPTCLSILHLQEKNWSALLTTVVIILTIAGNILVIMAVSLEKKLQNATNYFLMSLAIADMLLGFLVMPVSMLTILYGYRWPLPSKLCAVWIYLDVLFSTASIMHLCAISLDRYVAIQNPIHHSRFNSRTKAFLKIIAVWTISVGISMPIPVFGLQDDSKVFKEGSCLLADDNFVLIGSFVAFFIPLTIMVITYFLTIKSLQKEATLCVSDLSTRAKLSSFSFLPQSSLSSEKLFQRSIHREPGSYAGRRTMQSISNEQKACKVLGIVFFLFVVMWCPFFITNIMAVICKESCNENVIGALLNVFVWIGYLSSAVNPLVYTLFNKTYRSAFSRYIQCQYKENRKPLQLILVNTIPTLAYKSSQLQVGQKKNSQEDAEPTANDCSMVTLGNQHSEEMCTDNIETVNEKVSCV
# APJ antag: blocks the human apelin receptor APJ | P35414 | CHO-K1 APJ beta-arrestin complementation, luminescence | inhibition, % at 20 µM | actives 0.32% (n = 330,000) | AID 2521;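 active = inhibition above about 40% at 20 µM, limit read from the data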;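 note: cells challenged with 10 nM apelin-13 agonist together with compound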
# APJ ag: APJ receptor agonism; P35414; CHO-K1 APJ PathHunter beta-arrestin, luminescence; 0% DMSO wells, 100% apelin; AID 2520; activation, % at 20 µM; actives 0.11% (n = 330,000);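 active = activation more than six SD over the plate average, tested at 20 µM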
#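 Material: engineered CHO-K1 APJ arrestin reporter cells; amount: 1000 CHO-K1 reporter cells seeded per well; incubation: compound stimulation 90 min at 25 °C, detection 60 min; signal: luminescent beta-gal fragment complementation, chemiluminescent substrate; read-out basis: APJ agonist activity; controls: DMSO-only wells as negative, 10 nM Apelin-13 as positive control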
# CXCR6 inh: CXCR6 (human) receptor inhibition | CHO-K1 PathHunter CXCR6 beta-arrestin, luminescence | actives 0.36% (n = 360,000) | inhibition, % at 20 µM | O00574; in the data active = inhibition above about 34%, passing the limit was not always enough;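 note: antagonist mode with CXCL16 agonist at 10 nM final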
# Numbers stand for hits; . = inactive; / = no result shown. Sampled rows, rich in hits. Any-hit rate of the full collection: about 2.2%.
SMILES,EBI2 antag,CCR6 antagonist,HTR2A ag,APJ antag,APJ ag,CXCR6 inh
Cc1cc(C)cc(-n2ncc3c2CCCC3NC(=O)C2(C(N)=O)CC2)c1 (centres undefined),.,.,.,.,.,.
COC1=C(Br)C(=O)c2nc(C)ccc2C1=O,.,/,.,/,/,43.5
CCCCNc1c(-c2cccc(SC3CCCCC3)c2)nc2ccc(Cl)cn12,.,.,.,.,.,.
CCn1cc(S(=O)(=O)c2ccccc2)c(=O)c2cc(F)c(N3CCN(C)CC3)cc21,.,.,.,.,.,.
CCOC(=O)C1(Cc2ccc(Cl)cc2)CCN(C(=O)CCc2cnccn2)CC1,.,62.0,.,.,.,.
Cc1ccc([N+](=O)[O-])c(NC(=O)COC(=O)CCNS(=O)(=O)c2cccs2)c1C,.,/,.,/,/,.
COc1cc(SC)ccc1C(=O)N1CCN(c2ccccc2F)CC1,.,.,.,.,.,.
Cc1c(N/N=C(\C#N)C(=O)c2ccccc2)c(=O)n(-c2ccccc2)n1C,.,63.2,.,/,/,.
Clc1c(Cl)c(Cl)c2n[nH]nc2c1Cl,.,.,18.1,.,.,.
COc1ccc(NC(=O)c2cc(C3CCCCN3C(=O)c3cc(OC)c(C)c(OC)c3)on2)c(C)c1 (centres undefined),.,/,.,/,/,.
CN(c1cccc(NC(=O)CCSc2ccccc2)c1)S(C)(=O)=O,.,.,.,.,.,.
CCn1ncc(S(=O)(=O)Nc2cccnc2)c1C,.,.,.,.,.,.
CCOC(=O)N=Nc1c2ccccc2c2nc3no[nH]c3nc12,.,.,.,.,.,35.5
CN(C)c1ccnc2sc3c(NCC(O)CO)ncnc3c12 (centres undefined),.,.,.,.,.,.
CC(=O)Nc1ccc(C(=O)N/C(=C\c2ccccc2)C(=O)Nc2cccc(C(=O)O)c2)cc1,.,.,.,.,.,.
N#Cc1c(/N=C/C=C/c2ccccc2)sc2c1CCCC2,.,.,16,.,.,.
CN(C)c1ccc(Cc2cc3c(O)ccc(O)c3cc(Cc3ccc(N(C)C)cc3)c2=O)cc1,.,/,.,/,/,34.3
Cn1cccc1C(=O)NC(=O)COC(=O)c1ccc(S(C)(=O)=O)c([N+](=O)[O-])c1,.,.,.,.,.,.
O=C(CSc1nc(-c2ccc(F)cc2)nc2c1Cc1ccccc1O2)Nc1cccc(C(=O)O)c1,.,51.9,.,/,/,.
CC(C)=CCN1CCN(CCC2=C(C)CCCC2(C)C)CC1CCO (centres undefined),.,.,.,.,.,.
Cc1cccc(N2CCN(C(=O)c3[nH]c(C(F)(F)F)nc3-c3ccccc3)CC2)c1C,.,/,.,/,/,.
O=[N+]([O-])c1cc([N+](=O)[O-])c2nonc2c1Nc1ccc(O)cc1,.,51.5,.,.,.,.
COc1cc(/C=C2/C(=O)N(c3ccc([N+](=O)[O-])cc3)N=C2N2CCOCC2)ccc1O,.,55.2,.,.,.,.
CC(NO)C(C)(C)NO (centres undefined),.,57.8,.,.,.,.
O=C(NC1CCCC1)C(C1CC1)n1c(-c2ccccn2)nc2ccccc21 (centres undefined),.,/,.,/,/,/
SMILES,EBI2 antag,CCR6 antagonist,HTR2A ag,APJ antag,APJ ag,CXCR6 inh
C=CCOC(=O)C(C#N)c1nc2ccccc2nc1N1CCN(c2ccccc2OC)CC1 (centres undefined),.,52,.,.,.,.
COc1ccc(C2c3cc(OC)c(OC)cc3CC3C(=O)OCC32)cc1OC (centres undefined),.,.,.,/,/,.
CN(CCOc1ccccc1)C(=O)C1CCN(C(=O)c2ccc(Cl)cc2)CC1,64.1,.,.,.,.,.
CC(C)NC(=O)C1(C)CN(S(C)(=O)=O)CC(=O)N1CCc1ccc(O)cc1 (centres undefined),.,/,.,/,/,/
Cc1cccc(CS(=O)(=O)c2nnc([C@H](Cc3ccccc3)NC(=O)OC(C)(C)C)o2)c1,.,90.7,.,.,.,61.1
N#C/C(=C\c1ccc(-c2ccc([N+](=O)[O-])cc2)o1)C(=O)Nc1nc(-c2cccs2)cs1,.,57.5,.,.,.,.
Cc1ccc(-c2nc3cnccn3c2Nc2c(C)cccc2C)o1,.,66.8,.,.,.,.
COc1ccc(/C=C/C(=O)c2ccc(C)c([N+](=O)[O-])c2)cc1O,.,.,.,.,.,.
COC(=O)c1sc(N)c(C(=O)OC)c1CSc1nc2sc3c(c2c(=O)n1C)CCC3,.,.,.,.,.,52.2
CCN(CC(=O)Nc1ccc(NC(C)=O)cc1)C(=O)c1oc2ccccc2c1C,.,.,.,.,.,.
CN(CCOc1ccc(Cl)cc1)C(=O)C1CCN(C(=O)c2ccc(F)cc2)CC1,.,.,.,.,.,.
Cc1cc(C)c2c(=O)n(CC(=O)Nc3cccc(Cl)c3C)sc2n1,.,.,.,.,.,79.7
CCN(CC)c1ccc(/C=C2/C(=O)N(c3ccc([N+](=O)[O-])cc3)N=C2N2CCOCC2)cc1,/,/,/,.,.,/
Cc1ccc(NC(=S)NNc2ccc([N+](=O)[O-])cc2S(=O)(=O)Nc2ccccc2C(=O)O)cc1C,.,68.3,.,/,/,.
COc1cc(OC)cc(C(=O)Nc2nc(-c3ccccc3)c(-c3ccccc3)o2)c1,.,61.9,.,.,.,.
CCCCNc1c(-c2ccc(OC)c(SC(C)CC)c2)nc2cc(C)ccn12 (centres undefined),.,.,.,.,.,.
COc1cc2ccccc2cc1C(=O)Nc1ccc(N2CCN(C)CC2)cc1,.,.,.,.,.,.
CCOc1ccc(OCc2ccc(C(=O)N3CCc4ccccc4C3)o2)cc1,.,.,15.4,.,.,.
CCOc1cc(/C=C2\SC(=S)N(NC(=O)c3cccnc3)C2=O)ccc1O,.,.,.,44.1,.,.
CCCC(=O)N1CCN(c2ccc([N+](=O)[O-])cc2Cl)CC1,.,.,.,.,.,.
CC(=O)c1cccc(NC(=O)CSc2nc3ccccc3c(=O)n2CCCN2CCOCC2)c1,.,.,.,.,.,.
O=C(c1cccnc1)N1CCN(S(=O)(=O)c2ccc(F)cc2)CC1,.,.,.,.,.,.
CC(Oc1ccccc1)C(=O)N1CCC2(CC1)Oc1ccc(F)cc1C(=O)C21CC(c2ccccc2)=NO1 (centres undefined),49.9,.,.,.,.,.
O=C1/C(=C/c2ccc(O)cc2)SC(=S)N1Cc1cccnc1,.,.,.,46.8,.,.
CC1(c2nnc(-c3ccc(F)cc3)o2)CC(c2ccc(Cl)cc2)=NO1 (centres undefined),.,.,.,.,.,.
SMILES,EBI2 antag,CCR6 antagonist,HTR2A ag,APJ antag,APJ ag,CXCR6 inh
Cc1ccccc1NC(=S)Nc1cccc2cnccc12,.,.,.,.,16,.
Cc1cccc2nc(CSc3nc4ccc([N+](=O)[O-])cc4[nH]3)c(Br)n12,.,51.5,.,.,.,.
CCOc1ccc2nc(NC(=O)c3ccccn3)sc2c1,59.9,78.6,.,79.3,.,58.3
COCCCNC(=O)C[C@@H]1C[C@@]2(C(=O)OC)CCCCC=C2N(Cc2ccco2)C1=O,.,/,.,/,/,.
O=C(O)c1ccc(N2C(=O)/C(=C/c3ccc(-c4ccc([N+](=O)[O-])cc4)o3)C=C2c2ccccc2)cc1,.,/,.,.,.,44.8
Cc1ccc(S(=O)(=O)N2CC3(O)CN(C(=O)OC(C)C)N(C(=O)OC(C)C)CC3(OC(=O)NC3CCCC3)C2)cc1 (centres undefined),.,/,.,/,/,.
